pIC50: −log10 of the molar value.
What was measured:
[1] = system: delta toxin production (strain AH2759); experiment: Quorum sensing inhibition observed by delta toxin immunoblot; type: cell-based, Staphylococcus aureus (MRSA); conditions: strain AH2759 in TSB; compounds 0.3–400 μM, AIP-2 2–500 nM; spent media
How it was run: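 Spent media from the agr P3lux reporter cultures: TSB with 10 μg/mL chloramphenicol, 1:500 inoculum, 1% DMSO final, 37 °C with shaking at 250 rpm. Wells were pooled and 0.22 μm filtered, then run on 15% SDS-PAGE and transferred to PVDF (90 min, 160 mA). Blots were blocked overnight at 4 °C in milk/BSA TBST, then probed 1 h at rt with rabbit anti-delta toxin (1:2000) and HRP anti-rabbit (1:10 000).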

[2] = system: agr quorum-sensing system (agr P3lux reporter strain AH2759); experiment: agr P3lux reporter strain assay for quorum sensing inhibition; type: cell-based, Staphylococcus aureus (CA-MRSA strain LAC, USA300); conditions: Staphylococcus aureus, read-out: agr P3lux IC50, reporter strain AH2759; cell-density-normalized luminescence; ± standard error from four-parameter logistic fit

Row | SMILES | suppression of delta toxin production (immunoblot) [1] | pIC50 [2]
1 | O=C(O)c1cc(O)c2c(c1)C(=O)c1cc(O)c(O)c(O)c1C2=O [compound 1] | dose-dependent suppression | 
2 | O=C1c2cc(O)cc(O)c2C(=O)c2c(O)cc(CO)cc21 [compound 3, ω-hydroxyemodin] | dose-dependent suppression | > 5.00
3 | CC(=O)C(O)c1cc(O)c2c(c1)C(=O)c1cc(O)cc(O)c1C2=O (centres unmarked) [compound 4] | dose-dependent suppression | 
4 | C[C@H](O)Cc1cc(O)c2c(c1)C(=O)c1cc(O)cc(O)c1C2=O [compound 6, (+)-2′S-isorhodoptilometrin] |  | > 5.00

From article PMC4073659 (Journal of Natural Products, 2014)
